Results: ChEMBL document CHEMBL4619801, “Discovery of Phthalazinone Derivatives as Novel Hepatitis B Virus Capsid Inhibitors” (J Med Chem, 2020)

What was measured:
[1] = Tmax in Sprague-Dawley rat at 20 mg/kg, po dosed as single administration; format: ADME, organism-based; conditions: in vivo
[2] = Drug metabolism in mouse liver microsomes assessed as compound level by measuring UV-area at 3 uM in presence of NADPH incubated for 60 mins by UPLC-UV/QTOF MS analysis; format: ADME, Microsome; conditions: 1 h
Outline: (§1)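 Each incubation held liver microsomes (human, monkey, dog, rat or mouse) at 0.5 mg/mL with 3.0 μM compound in 100 mM potassium phosphate, pH 7.4. After 3 min prewarming at 37 °C, the reaction was started with 1 mM NADPH. It was stopped at 60 min with ice-cold acetonitrile. Parent remaining and metabolites were judged from relative UV area.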

[3] = Drug metabolism in rat liver microsomes assessed as compound level by measuring UV-area of metabolite-M1 at 3 uM in presence of NADPH incubated for 60 mins by UPLC-UV/QTOF MS analysis; format: ADME, Microsome; conditions: 1 h; outline: as §1
[4] = Cmax in Sprague-Dawley rat at 20 mg/kg, po dosed as single administration; format: ADME, organism-based; parameters: dose 20 mg/kg, route oral; conditions: in vivo
Hepatitis B virus = assay: Antiviral activity against Hepatitis B virus assessed as reduction in HBV DNA-free capsid formation; format: functional, organism-based
[5] = Drug metabolism in monkey liver microsomes assessed as compound level by measuring UV-area of metabolite-M1 at 3 uM in presence of NADPH incubated for 60 mins by UPLC-UV/QTOF MS analysis; format: ADME, Macaca mulatta, Microsome; conditions: rhesus monkey, 1 h; outline: as §1
[6] = Cytotoxicity in human HepG2.2.15 cells assessed as reduction in cell viability incubated for 8 days by MTT assay; format: cell-based, HepG2 2.2.15
Outline: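 This was run in the same 8-day HepG2.2.15 cultures. After the medium was removed, MTT was added (final 2.5 mg/mL) for 1 h at 37 °C. Cells were lysed in 10% SDS/50% DMF, pH 7.2, and OD was read at 570 nm to give % cell death. CC50 was averaged with SD from at least two independent determinations.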

[7] = Drug metabolism in rat liver microsomes at 3 uM in presence of NADPH incubated for 60 mins by UPLC-UV/QTOF MS analysis relative to control; format: ADME, Microsome; conditions: read-out: Drug metabolism; outline: as §1
[8] = Drug metabolism in human liver microsomes assessed as compound level by measuring UV-area of metabolite-M1 at 3 uM in presence of NADPH incubated for 60 mins by UPLC-UV/QTOF MS analysis; format: ADME, Microsome; conditions: 1 h; outline: as §1
[9] = Drug metabolism in human liver microsomes assessed as compound level by measuring UV-area at 3 uM in presence of NADPH incubated for 60 mins by UPLC-UV/QTOF MS analysis; format: ADME, Microsome; conditions: 1 h; outline: as §1
[10] = Drug metabolism in mouse liver microsomes assessed as compound level by measuring UV-area of metabolite-M1 at 3 uM in presence of NADPH incubated for 60 mins by UPLC-UV/QTOF MS analysis; format: ADME, Microsome; conditions: 1 h; outline: as §1
[11] = Drug metabolism in dog liver microsomes assessed as compound level by measuring LC-MS area at 3 uM in presence of NADPH incubated for 60 mins by UPLC-UV/QTOF MS analysis; format: ADME, Canis lupus familiaris, Microsome; conditions: 1 h; outline: as §1
[12] = Toxicity in human HepG2.2.15 cells; format: cell-based, HepG2 2.2.15
Outline: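 HepG2.2.15 cells seeded at 4 × 10³ cells/well and exposed to a range of compound concentrations for 8 days. MTT (final 2.5 mg/mL) was added for 1 h at 37 °C, then cells were lysed in 10% SDS/50% DMF, pH 7.2. OD was read at 570 nm and % cell death calculated. CC50 is the mean ± SD of at least two independent determinations.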

[13] = Drug metabolism in human liver microsomes at 3 uM in presence of NADPH incubated for 60 mins by UPLC-UV/QTOF MS analysis relative to control; format: ADME, Microsome; conditions: read-out: Drug metabolism; outline: as §1
[14] = Drug metabolism in rat liver microsomes assessed as compound level by measuring UV-area at 3 uM in presence of NADPH incubated for 60 mins by UPLC-UV/QTOF MS analysis; format: ADME, Microsome; conditions: 1 h; outline: as §1
[15] = Drug metabolism in rat liver microsomes assessed as compound level by measuring LC-MS area at 3 uM in presence of NADPH incubated for 60 mins by UPLC-UV/QTOF MS analysis; format: ADME, Microsome; conditions: 1 h; outline: as §1
[16] = Half life in Sprague-Dawley rat at 2 mg/kg, iv dosed as single administration; format: ADME, organism-based; conditions: in vivo
[17] = Drug level in Sprague-Dawley rat liver at 20 mg/kg, po dosed as single administration measured up to 24 hrs; format: ADME, organism-based; conditions: in vivo
[18] = AUC (0 to t) in Sprague-Dawley rat at 20 mg/kg, po dosed as single administration; format: ADME, organism-based; conditions: in vivo
[19] = Drug metabolism in human liver microsomes assessed as compound level by measuring LC-MS area at 3 uM in presence of NADPH incubated for 60 mins by UPLC-UV/QTOF MS analysis; format: ADME, Microsome; conditions: 1 h; outline: as §1
[20] = Drug metabolism in dog liver microsomes assessed as compound level by measuring LC-MS area of metabolite-M1 at 3 uM in presence of NADPH incubated for 60 mins by UPLC-UV/QTOF MS analysis; format: ADME, Canis lupus familiaris, Microsome; conditions: 1 h; outline: as §1
[21] = Drug metabolism in rat liver microsomes assessed as compound level by measuring LC-MS area of metabolite-M1 at 3 uM in presence of NADPH incubated for 60 mins by UPLC-UV/QTOF MS analysis; format: ADME, Microsome; conditions: 1 h; outline: as §1
[22] = Drug metabolism in dog liver microsomes assessed as compound level by measuring UV-area at 3 uM in presence of NADPH incubated for 60 mins by UPLC-UV/QTOF MS analysis; format: ADME, Canis lupus familiaris, Microsome; conditions: 1 h; outline: as §1
[23] = Drug metabolism in mouse liver microsomes assessed as compound level by measuring LC-MS area of metabolite-M2 at 3 uM in presence of NADPH incubated for 60 mins by UPLC-UV/QTOF MS analysis; format: ADME, Microsome; conditions: 1 h; outline: as §1
[24] = Drug metabolism in monkey liver microsomes assessed as compound level by measuring LC-MS area of metabolite-M1 at 3 uM in presence of NADPH incubated for 60 mins by UPLC-UV/QTOF MS analysis; format: ADME, Macaca mulatta, Microsome; conditions: rhesus monkey, 1 h; outline: as §1
[25] = Drug metabolism in monkey liver microsomes assessed as compound level by measuring LC-MS area at 3 uM in presence of NADPH incubated for 60 mins by UPLC-UV/QTOF MS analysis; format: ADME, Macaca mulatta, Microsome; conditions: rhesus monkey, 1 h; outline: as §1
[26] = Drug metabolism in mouse liver microsomes at 3 uM in presence of NADPH incubated for 60 mins by UPLC-UV/QTOF MS analysis relative to control; format: ADME, Microsome; outline: as §1
[27] = Half life in Sprague-Dawley rat at 20 mg/kg, po dosed as single administration; format: ADME, organism-based; conditions: in vivo
[28] = Drug metabolism in human liver microsomes assessed as compound level by measuring LC-MS area of metabolite-M1 at 3 uM in presence of NADPH incubated for 60 mins by UPLC-UV/QTOF MS analysis; format: ADME, Microsome; conditions: 1 h; outline: as §1
[29] = Drug metabolism in mouse liver microsomes assessed as compound level by measuring LC-MS area of metabolite-M1 at 3 uM in presence of NADPH incubated for 60 mins by UPLC-UV/QTOF MS analysis; format: ADME, Microsome; conditions: 1 h; outline: as §1

Molecule `Cc1cc(-c2ccc(F)nc2F)nn(Cc2ccc(Cl)cc2)c1=O` has a Tmax [1] of 0.25 h, an Activity [2] of under 5 ×10³ No_unit and an Activity [3] of 56.7 ×10³ No_unit. The Cmax [4] was 352 ng/mL, the IC50 (Hepatitis B virus) was 0.087 µM and the Activity [5] was 113 ×10³ No_unit. For the same molecule, the CC50 at 192 h [6] was 83.8 µM, the metabolised at 1 h, 3 µM [7] was 64% and the Activity [8] was 51.3 ×10³ No_unit. The Activity [9] was 82 ×10³ No_unit, the Activity [10] was 117 ×10³ No_unit and the Activity [11] was 3.09 ×10³ No_unit. The CC50 [12] was 90.6 µM, the metabolised at 1 h, 3 µM [13] was 34% and the Activity [14] was 44.8 ×10³ No_unit. For the same molecule, the Activity [15] was 7.4 ×10³ No_unit, the t1/2 [16] was 2.03 h and the Drug uptake [17] was “Not Active”. For the same molecule, the AUC(0-t) [18] was 1100 ng·h/mL, the Activity [19] was 13.5 ×10³ No_unit and the Activity [20] was 5.97 ×10³ No_unit. It also gave an Activity [21] of 3.05 ×10³ No_unit, an Activity [22] of 26.3 ×10³ No_unit and an Activity [23] of 0.79 ×10³ No_unit. It also gave an Activity [24] of 8.3 ×10³ No_unit, an Activity [25] of 5.42 ×10³ No_unit and a metabolised at 1 h, 3 µM [26] of over 95%. For the same molecule, the half-life [27] was 2.96 h, the Activity [28] was 2.64 ×10³ No_unit and the Activity [29] was 10.3 ×10³ No_unit.
